Assay results as given in ChEMBL document CHEMBL1139139, “Discovery of novel 2,3-diarylfuro[2,3-b]pyridin-4-amines as potent and selective inhibitors of Lck: synthesis, SAR, and pharmacokinetic properties” (Bioorg Med Chem Lett, 2007).

What was measured:
[1] = target: Vascular endothelial growth factor receptor 2 (Homo sapiens, UniProt P35968); assay: Inhibition of KDR
[2] = target: Activated CDC42 kinase 1 (Homo sapiens, UniProt Q07912); assay: Inhibition of Ack1
[3] = target: T1, Tyrosine-protein kinase JAK3 (Homo sapiens, UniProt P52333); assay: Inhibition of JAK3
T1 sequence (P52333 whole entry): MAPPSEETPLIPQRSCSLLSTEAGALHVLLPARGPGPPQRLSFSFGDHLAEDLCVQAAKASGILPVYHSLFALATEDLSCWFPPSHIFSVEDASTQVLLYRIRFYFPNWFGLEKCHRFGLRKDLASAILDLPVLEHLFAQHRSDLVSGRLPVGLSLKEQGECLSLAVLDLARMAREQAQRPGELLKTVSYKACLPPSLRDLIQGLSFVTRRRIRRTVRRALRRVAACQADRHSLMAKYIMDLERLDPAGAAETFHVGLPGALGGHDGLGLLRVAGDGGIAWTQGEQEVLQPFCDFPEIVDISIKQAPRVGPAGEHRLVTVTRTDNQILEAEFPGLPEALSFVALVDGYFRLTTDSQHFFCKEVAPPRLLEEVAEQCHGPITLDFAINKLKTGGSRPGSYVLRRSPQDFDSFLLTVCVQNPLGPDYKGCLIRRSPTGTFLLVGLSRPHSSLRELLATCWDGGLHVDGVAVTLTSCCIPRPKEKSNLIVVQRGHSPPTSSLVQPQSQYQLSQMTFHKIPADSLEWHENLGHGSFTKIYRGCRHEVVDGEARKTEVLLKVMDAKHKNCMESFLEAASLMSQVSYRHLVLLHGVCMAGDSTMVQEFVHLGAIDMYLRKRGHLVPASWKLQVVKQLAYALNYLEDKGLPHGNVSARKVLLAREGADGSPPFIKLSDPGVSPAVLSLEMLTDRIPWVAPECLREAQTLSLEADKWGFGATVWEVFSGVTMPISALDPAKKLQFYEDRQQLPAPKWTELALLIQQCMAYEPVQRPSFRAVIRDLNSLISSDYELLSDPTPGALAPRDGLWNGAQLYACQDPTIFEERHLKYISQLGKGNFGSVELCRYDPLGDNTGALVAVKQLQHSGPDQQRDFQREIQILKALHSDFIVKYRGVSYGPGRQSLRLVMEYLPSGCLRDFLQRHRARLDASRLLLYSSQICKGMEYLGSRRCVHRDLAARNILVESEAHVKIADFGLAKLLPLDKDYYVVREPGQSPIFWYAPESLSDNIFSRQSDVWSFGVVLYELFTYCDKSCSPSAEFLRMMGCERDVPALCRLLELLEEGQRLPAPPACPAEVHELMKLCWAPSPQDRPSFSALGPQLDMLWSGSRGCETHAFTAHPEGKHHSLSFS

[4] = test system: T-cell; assay: Inhibition of anti-CD3/CD28-induced IL2 secretion in human T cells; format: functional, cell-based
Procedure, shortened: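 Human T cells stimulated with anti-CD3/CD28, with IL-2 secretion as read-out. IC50 determined.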

[5] = test system: T-cell; assay: Inhibition of T cell activation in human mixed lymphocyte reaction; format: functional, cell-based
[6] = Clearance in Sprague-Dawley rat at 1 mg/kg, iv; format: ADME, organism-based; design: dose 1 mg/kg, route intravenous; conditions: in vivo
[7] = Volume of distribution at steady state Sprague-Dawley rat at 1 mg/kg, iv; format: ADME, organism-based; design: dose 1 mg/kg, route intravenous; conditions: in vivo, read-out: Vdss
[8] = (§1) Half life in Sprague-Dawley rat at 1 mg/kg, iv; format: ADME, organism-based; design: dose 1 mg/kg, route intravenous; conditions: Sprague-Dawley, in vivo
[9] = target: Tyrosine-protein kinase Lck (Homo sapiens, UniProt P06239); assay: Inhibition of Lck by HTRF assay
[10] = test system: Rattus norvegicus; assay: as §1; format: ADME, organism-based; design: dose 1 mg/kg, route intravenous; conditions: in vivo

Chain of Vascular endothelial growth factor receptor 2 (P35968 whole entry): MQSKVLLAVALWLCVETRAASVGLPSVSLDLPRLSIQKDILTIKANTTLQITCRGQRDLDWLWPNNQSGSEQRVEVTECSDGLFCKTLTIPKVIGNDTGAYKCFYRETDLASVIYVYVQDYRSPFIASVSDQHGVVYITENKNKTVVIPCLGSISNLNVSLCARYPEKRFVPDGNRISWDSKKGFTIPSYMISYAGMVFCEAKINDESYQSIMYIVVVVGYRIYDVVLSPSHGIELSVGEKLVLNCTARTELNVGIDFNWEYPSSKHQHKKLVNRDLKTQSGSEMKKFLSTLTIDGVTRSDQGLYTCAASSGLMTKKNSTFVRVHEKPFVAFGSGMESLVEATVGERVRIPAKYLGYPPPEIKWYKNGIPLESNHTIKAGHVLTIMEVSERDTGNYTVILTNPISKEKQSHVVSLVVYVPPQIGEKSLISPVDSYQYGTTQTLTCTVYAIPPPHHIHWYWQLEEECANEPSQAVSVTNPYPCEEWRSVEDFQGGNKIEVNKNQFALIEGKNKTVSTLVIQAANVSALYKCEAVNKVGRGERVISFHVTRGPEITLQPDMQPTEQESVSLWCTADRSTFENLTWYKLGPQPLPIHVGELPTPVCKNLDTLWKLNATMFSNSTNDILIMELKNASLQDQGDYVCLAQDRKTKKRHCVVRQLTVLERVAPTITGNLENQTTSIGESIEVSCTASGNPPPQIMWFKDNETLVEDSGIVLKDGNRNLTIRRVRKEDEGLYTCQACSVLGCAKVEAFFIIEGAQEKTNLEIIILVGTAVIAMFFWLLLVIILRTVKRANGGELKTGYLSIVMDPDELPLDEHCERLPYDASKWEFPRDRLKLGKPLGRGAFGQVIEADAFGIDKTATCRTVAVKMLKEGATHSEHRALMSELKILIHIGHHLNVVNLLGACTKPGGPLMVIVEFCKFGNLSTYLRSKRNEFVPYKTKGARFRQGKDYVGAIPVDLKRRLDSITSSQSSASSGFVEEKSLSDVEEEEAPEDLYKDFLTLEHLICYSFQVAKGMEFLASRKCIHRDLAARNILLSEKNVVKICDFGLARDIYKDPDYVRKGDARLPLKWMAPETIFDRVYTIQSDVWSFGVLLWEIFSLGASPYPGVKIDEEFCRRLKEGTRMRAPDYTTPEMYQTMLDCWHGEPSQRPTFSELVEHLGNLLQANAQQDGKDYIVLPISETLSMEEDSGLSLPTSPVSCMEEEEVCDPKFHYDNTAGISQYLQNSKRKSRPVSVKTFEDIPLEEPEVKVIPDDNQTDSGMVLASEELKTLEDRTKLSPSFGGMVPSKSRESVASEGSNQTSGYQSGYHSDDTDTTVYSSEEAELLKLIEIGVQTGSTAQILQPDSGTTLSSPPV
Chain of Activated CDC42 kinase 1 (Q07912 whole entry): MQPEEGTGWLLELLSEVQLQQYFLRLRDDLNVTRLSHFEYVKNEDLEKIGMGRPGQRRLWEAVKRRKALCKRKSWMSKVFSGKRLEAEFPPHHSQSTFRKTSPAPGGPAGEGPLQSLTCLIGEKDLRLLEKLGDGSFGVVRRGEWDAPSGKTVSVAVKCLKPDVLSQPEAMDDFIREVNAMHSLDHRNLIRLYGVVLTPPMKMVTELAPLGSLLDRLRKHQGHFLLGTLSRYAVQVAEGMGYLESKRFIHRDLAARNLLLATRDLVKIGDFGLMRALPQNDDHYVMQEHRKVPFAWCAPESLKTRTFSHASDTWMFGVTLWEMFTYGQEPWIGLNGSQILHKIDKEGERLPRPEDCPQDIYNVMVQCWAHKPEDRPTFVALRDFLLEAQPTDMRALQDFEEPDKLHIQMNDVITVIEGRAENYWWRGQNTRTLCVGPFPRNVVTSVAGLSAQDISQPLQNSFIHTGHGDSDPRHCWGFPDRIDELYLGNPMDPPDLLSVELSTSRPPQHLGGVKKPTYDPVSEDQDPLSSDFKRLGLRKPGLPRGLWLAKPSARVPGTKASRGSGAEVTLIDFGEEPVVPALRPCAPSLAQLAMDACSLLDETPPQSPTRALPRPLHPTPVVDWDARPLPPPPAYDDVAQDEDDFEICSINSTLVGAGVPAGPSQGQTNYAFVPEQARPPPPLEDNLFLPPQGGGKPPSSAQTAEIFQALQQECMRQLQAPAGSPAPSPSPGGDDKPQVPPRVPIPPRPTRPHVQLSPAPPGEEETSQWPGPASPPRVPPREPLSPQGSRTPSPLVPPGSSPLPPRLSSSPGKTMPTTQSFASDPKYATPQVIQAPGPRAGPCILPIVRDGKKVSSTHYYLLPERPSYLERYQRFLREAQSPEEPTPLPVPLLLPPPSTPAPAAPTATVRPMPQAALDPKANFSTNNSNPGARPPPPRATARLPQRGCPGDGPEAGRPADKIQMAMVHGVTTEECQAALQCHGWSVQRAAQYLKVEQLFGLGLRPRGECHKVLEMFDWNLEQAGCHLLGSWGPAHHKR
Chain of Tyrosine-protein kinase Lck (P06239 whole entry): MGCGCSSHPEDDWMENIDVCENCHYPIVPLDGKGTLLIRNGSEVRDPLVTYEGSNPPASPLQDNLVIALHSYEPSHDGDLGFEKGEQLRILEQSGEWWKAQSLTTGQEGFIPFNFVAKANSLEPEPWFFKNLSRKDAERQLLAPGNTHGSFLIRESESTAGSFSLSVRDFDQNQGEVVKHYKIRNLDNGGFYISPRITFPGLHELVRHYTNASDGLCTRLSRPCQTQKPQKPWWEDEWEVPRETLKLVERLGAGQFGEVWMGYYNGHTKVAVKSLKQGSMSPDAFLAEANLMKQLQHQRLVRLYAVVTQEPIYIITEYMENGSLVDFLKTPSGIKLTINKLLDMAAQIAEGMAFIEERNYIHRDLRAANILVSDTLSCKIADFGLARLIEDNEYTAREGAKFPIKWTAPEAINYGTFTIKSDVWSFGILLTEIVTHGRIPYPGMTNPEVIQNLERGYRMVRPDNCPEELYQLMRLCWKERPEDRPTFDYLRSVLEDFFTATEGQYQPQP

Row | Compound | IC50 [1] | IC50 [2] | IC50 [3] | IC50 [4] | IC50 [5] | clearance [6] | Vd [7] | half-life [8] | IC50 [9] | t1/2 [10]
1 | c1ccc(-c2oc3nccc(NCCN4CCNCC4)c3c2-c2ccccc2)cc1 | 360 nM | 420 nM | 140 nM | 1200 nM | 620 nM | 20 mL/min/kg | 2.3 L/kg | 1.5 h |  | 
2 | c1ccc(-c2c(-c3ccc(OCCN4CCCC4)cc3)oc3nccc(NCCN4CCNCC4)c23)cc1 | 210 nM | 170 nM | 110 nM | 650 nM | 170 nM |  |  |  |  | 
3 | c1ccc(-c2oc3ncnc(NCCN4CCNCC4)c3c2-c2ccccc2)cc1 | 2600 nM |  |  | 710 nM |  |  |  |  |  | 
4 | CC(C)N(CCOc1ccc(-c2oc3nccc(NCCN4CCNCC4)c3c2-c2ccccc2)cc1)C(C)C | 67 nM | 180 nM | 44 nM | 250 nM | 18 nM |  |  |  | 19 nM | 3.1 h
5 | c1ccc(-c2c(-c3ccc(OCCN4CCCCC4)cc3)oc3nccc(NCCN4CCNCC4)c23)cc1 | 100 nM | 120 nM | 71 nM | 510 nM | 61 nM | 188 mL/min/kg | 60 L/kg | 4.7 h | 29 nM | 
6 | c1ccc(-c2c(-c3ccc(OCCN4CCCCC4)cc3)oc3nccc(NCCCn4ccnc4)c23)cc1 | 1700 nM | 930 nM | 1400 nM |  |  |  |  |  |  | 
7 | c1ccc(-c2c(-c3ccc(OCCN4CCOCC4)cc3)oc3nccc(NCCN4CCNCC4)c23)cc1 | 57 nM | 150 nM | 32 nM | 130 nM | 14 nM | 128 mL/min/kg | 4.7 L/kg | 5.3 h |  | 
8 | c1ccc(-c2c(-c3ccc(OCCN4CCCCC4)cc3)oc3nccc(NCCc4ccncc4)c23)cc1 | 4700 nM | 180 nM | 80 nM |  |  |  |  |  | 1600 nM | 
9 | c1ccc(-c2oc3nccc(NC[C@@H]4CCCO4)c3c2-c2ccccc2)cc1 | 4200 nM | 110 nM | 26 nM | 5200 nM | 4000 nM |  |  |  | 2100 nM | 
10 | c1ccc(-c2c(-c3ccc(OCCN4CCCCC4)cc3)oc3nccc(NCCc4cccnc4)c23)cc1 | 370 nM | 20 nM | 37 nM |  |  |  |  |  |  | 
11 | c1ccc(-c2c(-c3ccc(OCCn4ccnc4)cc3)oc3nccc(NCCN4CCNCC4)c23)cc1 | 160 nM | 84 nM | 25 nM | 470 nM | 57 nM | 192 mL/min/kg | 7.2 L/kg | 0.8 h |  | 
